Test results reported in the array DNA melting data of Ke et al. (doi:10.1101/2024.01.08.574731).

Tests used:
[1] = melting temperature; fluorescence melt of hairpins on a sequencing array, two-state fit, raised by 9.35 °C to match UV melts; conditions: sodium 0.088 M
Outline: (§1)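 Cy3 fluorescence of library hairpins on a sequenced MiSeq flow cell, with annealed Cy3 and quencher oligos, was imaged in 50 mM Na-HEPES pH 8.0, 25 mM NaCl in 2.5 °C steps up to 60 °C. Signals were normalised to pre-quench Cy3 and to control variants. Melting temperature and folding enthalpy came from bootstrapped two-state fits, inverse-variance combined over four replicates. Fitted temperatures were raised by 9.35 °C to match UV melts.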

[2] = folding enthalpy; higher = less favourable; fluorescence melt of hairpins on a sequencing array, two-state fit; conditions: sodium 0.088 M
Outline: as §1

GAGAGTCCGAAAGGACTC (((..(((....))))))
Tm [1]: 60.4 °C | folding enthalpy [2]: -8.55 kcal/mol

GAGAGTGAAAACTCTC ((((((....))))))
Tm [1]: 53.9 °C | folding enthalpy [2]: -32.1 kcal/mol

GAGAGTGGAAACATTCTC ((((.((....)).))))
Tm [1]: 38.5 °C | folding enthalpy [2]: -32.6 kcal/mol

GAGAGTGGAAACGTTCTC ((((..(....)..))))
Tm [1]: 33.9 °C | folding enthalpy [2]: -14.4 kcal/mol

GAGATAGGAAACTGTCTC ((((.((....)).))))
Tm [1]: 41.3 °C | folding enthalpy [2]: -29.5 kcal/mol

GAGATCCGAAAGGACCTC (((.(((....))).)))
Tm [1]: 47.1 °C | folding enthalpy [2]: -28.4 kcal/mol

GAGATCGCGAAAGCGCTC (((..(((....))))))
Tm [1]: 33.6 °C | folding enthalpy [2]: -8.57 kcal/mol

GAGATCGGAAACAATCTC (((((.(....).)))))
Tm [1]: 32.5 °C | folding enthalpy [2]: -15.3 kcal/mol

GAGATGGGAAACCATCTC (((((((....)))))))
Tm [1]: 60.3 °C | folding enthalpy [2]: -39.2 kcal/mol

GAGCAACCGAAAGGTCTC (((..(((....))))))
Tm [1]: 30.1 °C | folding enthalpy [2]: -13.1 kcal/mol

GAGCAACGAAAGTTACTC (((.(((....))).)))
Tm [1]: 42.9 °C | folding enthalpy [2]: -26.2 kcal/mol

GAGCAAGAAATTGCTC ((((((....))))))
Tm [1]: 54.8 °C | folding enthalpy [2]: -29.8 kcal/mol

GAGCAAGGAAACTTGCTC (((((((....)))))))
Tm [1]: 63.8 °C | folding enthalpy [2]: -40.4 kcal/mol

GAGCAAGGAAACTTGTTC ((.((((....)))).))
Tm [1]: 36.2 °C | folding enthalpy [2]: -26.1 kcal/mol

GAGCACGAAAGTGACCTC ((((((....)))..)))
Tm [1]: 39.6 °C | folding enthalpy [2]: -15.1 kcal/mol

GAGCACGAAAGTGCCCTC ((((((....)))..)))
Tm [1]: 44.3 °C | folding enthalpy [2]: -9.48 kcal/mol

GAGCACGAAAGTGGCTC ((((((....))).)))
Tm [1]: 56.5 °C | folding enthalpy [2]: -24.2 kcal/mol

GAGCACGAAAGTGTCCTC ((((((....)))..)))
Tm [1]: 35.2 °C | folding enthalpy [2]: -12.9 kcal/mol

GAGCACGGAAACATGCTC (((((.(....).)))))
Tm [1]: 45.4 °C | folding enthalpy [2]: -35 kcal/mol

GAGCACGGAAACGCGCTC ((((.((....)).))))
Tm [1]: 55.3 °C | folding enthalpy [2]: -42.9 kcal/mol

GAGCAGGGAAACCCGCTC ((((.((....)).))))
Tm [1]: 51.4 °C | folding enthalpy [2]: -34.2 kcal/mol

GAGCAGGGAAACTTGCTC (((((.(....).)))))
Tm [1]: 49 °C | folding enthalpy [2]: -32.1 kcal/mol

GAGCATGGAAACACGCTC ((((.((....)).))))
Tm [1]: 44 °C | folding enthalpy [2]: -35.6 kcal/mol

GAGCCACGAAAGTGTCTC (((.(((....))).)))
Tm [1]: 50 °C | folding enthalpy [2]: -29 kcal/mol

GAGCCAGGAAACTGGTTC ((.((((....)))).))
Tm [1]: 49.4 °C | folding enthalpy [2]: -29.9 kcal/mol

GAGCCCGAAAGGGGACTC ((((((....)))..)))
Tm [1]: 47.8 °C | folding enthalpy [2]: -18.9 kcal/mol

GAGCCCGAAAGGGGCCTC ((((((....)))..)))
Tm [1]: 49.9 °C | folding enthalpy [2]: -13.5 kcal/mol

GAGCCCGAAAGGGTGCTC ((((((....)))..)))
Tm [1]: 52.1 °C | folding enthalpy [2]: -18.6 kcal/mol

GAGCCCGGAAACAGGCTC (((((.(....).)))))
Tm [1]: 51.5 °C | folding enthalpy [2]: -39.4 kcal/mol

GAGCCGGGAAACCGGCCC (.(((((....))))).)
Tm [1]: 48.2 °C | folding enthalpy [2]: -9.15 kcal/mol

GAGCCTGGAAACGGGCTC (((((.(....).)))))
Tm [1]: 58.9 °C | folding enthalpy [2]: -47.8 kcal/mol

GAGCGACGAAAGTCCCTC (((.(((....))).)))
Tm [1]: 43.6 °C | folding enthalpy [2]: -16.1 kcal/mol

GAGCGACGAAAGTCCTC (((.(((....))))))
Tm [1]: 48.3 °C | folding enthalpy [2]: -17.1 kcal/mol

GAGCGAGGAAACTCACTC (((.(((....))).)))
Tm [1]: 42.1 °C | folding enthalpy [2]: -31 kcal/mol

GAGCGCGAAAGCGGCCTC ((((((....)))..)))
Tm [1]: 51.1 °C | folding enthalpy [2]: -11.7 kcal/mol

GAGCGCGAAAGCGTCTC ((((((....))).)))
Tm [1]: 61.5 °C | folding enthalpy [2]: -21.2 kcal/mol

GAGCGCGCGAAAGCGCTC (((..(((....))))))
Tm [1]: 64.6 °C | folding enthalpy [2]: -12.4 kcal/mol

GAGCGCGGAAACGCGCCC (.(((((....))))).)
Tm [1]: 59.7 °C | folding enthalpy [2]: -5.64 kcal/mol

GAGCGGAAACGCTC (((((....)))))
Tm [1]: 69.1 °C | folding enthalpy [2]: -27.4 kcal/mol

GAGCGGCCGAAAGGCCTC (((..(((....))))))
Tm [1]: 28 °C | folding enthalpy [2]: -6.54 kcal/mol

GAGCGGGGAAACCCGCCC (.(((((....))))).)
Tm [1]: 45.1 °C | folding enthalpy [2]: -8.26 kcal/mol

GAGCGTGGAAACACGCCC (.(((((....))))).)
Tm [1]: 47.9 °C | folding enthalpy [2]: -7.9 kcal/mol

GAGCGTGGAAACGCGCTC (((((.(....).)))))
Tm [1]: 66.7 °C | folding enthalpy [2]: -21.7 kcal/mol

GAGCTACGAAAGTACTC (((.(((....))))))
Tm [1]: 39.1 °C | folding enthalpy [2]: -21.3 kcal/mol

GAGCTAGAAATAGCTC ((((((....))))))
Tm [1]: 53.4 °C | folding enthalpy [2]: -33.6 kcal/mol

GAGCTAGCGAAAGCTCTC (((..(((....))))))
Tm [1]: 45.3 °C | folding enthalpy [2]: -17 kcal/mol

GAGCTCCGAAAGGACTC (((.(((....))))))
Tm [1]: 47.4 °C | folding enthalpy [2]: -23.6 kcal/mol

GAGCTCGGAAACGAACCC (.(.(((....))).).)
Tm [1]: 19.5 °C | folding enthalpy [2]: -4.42 kcal/mol

GAGCTGGGAAACCAACTC (((.(((....))).)))
Tm [1]: 39.9 °C | folding enthalpy [2]: -32 kcal/mol

GAGCTGGGAAACCAGTTC ((.((((....)))).))
Tm [1]: 47.4 °C | folding enthalpy [2]: -24.4 kcal/mol

GAGCTGGGAAACTGGCTC ((((..(....)..))))
Tm [1]: 46.7 °C | folding enthalpy [2]: -27.6 kcal/mol

GAGCTTCCGAAAGGACTC (((..(((....))))))
Tm [1]: 29.2 °C | folding enthalpy [2]: -27.4 kcal/mol

GAGCTTGGAAACAAGCTC (((((((....)))))))
Tm [1]: 67.8 °C | folding enthalpy [2]: -35.1 kcal/mol

GAGGAACCGAAAGGTCTC (((..(((....))))))
Tm [1]: 35.2 °C | folding enthalpy [2]: -15.4 kcal/mol

GAGGAAGGAAACTTCTTC ((.((((....)))).))
Tm [1]: 33.9 °C | folding enthalpy [2]: -16.7 kcal/mol

GAGGACCGAAAGGTCTC (((.(((....))))))
Tm [1]: 46.5 °C | folding enthalpy [2]: -10.9 kcal/mol

GAGGACGAAAGTCGTCTC ((((((....)))..)))
Tm [1]: 52.2 °C | folding enthalpy [2]: -28.6 kcal/mol

GAGGACGAAAGTCTGCTC ((((((....)))..)))
Tm [1]: 39.2 °C | folding enthalpy [2]: -14.4 kcal/mol

GAGGACGGAAACGTTCTC (((.(((....))).)))
Tm [1]: 51.6 °C | folding enthalpy [2]: -41.9 kcal/mol

GAGGAGGGAAACTTCCTC (((((.(....).)))))
Tm [1]: 41.9 °C | folding enthalpy [2]: -25.6 kcal/mol

GAGGATGGAAACGTCCTC (((((.(....).)))))
Tm [1]: 49.6 °C | folding enthalpy [2]: -34.9 kcal/mol

GAGGCACCGAAAGGTCTC (((..(((....))))))
Tm [1]: 31.3 °C | folding enthalpy [2]: -11.5 kcal/mol

GAGGCAGCGAAAGCTCTC (((..(((....))))))
Tm [1]: 31.8 °C | folding enthalpy [2]: -10.2 kcal/mol

GAGGCCGAAAGGCACCTC ((((((....)))..)))
Tm [1]: 40 °C | folding enthalpy [2]: -8.77 kcal/mol

GAGGCCGAAAGGCATCTC ((((((....)))..)))
Tm [1]: 68.4 °C | folding enthalpy [2]: -17.1 kcal/mol

GAGGCCGCGAAAGCGCTC (((..(((....))))))
Tm [1]: 35 °C | folding enthalpy [2]: -12.8 kcal/mol

GAGGCTGGAAACAACCTC ((((.((....)).))))
Tm [1]: 41.8 °C | folding enthalpy [2]: -29.2 kcal/mol

GAGGCTGGAAACAGCCCC (.(((((....))))).)
Tm [1]: 46.1 °C | folding enthalpy [2]: -8.68 kcal/mol
